# High-throughput results: PubChem, several laboratories
# HKDC1 inh = HKDC1 hexokinase inhibitors, primary screen, biochemical, fluorescence, uHTS; recombinant HKDC1, G6PDH/diaphorase resazurin coupled fluorescence; inhibition, % at 20 µM; 340,000 tested, 0.16% active; Q2TB90;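 active = inhibition above about 35% when tested at 20 µM, limit read from the data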;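 also: plate controls were DMSO wells with enzyme for no effect and DMSO wells lacking enzyme for full effect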
#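 Assay system – recombinant HKDC1 (HK5) hexokinase enzyme, produced in-house · Input – HKDC1 at 5 µg/mL · Reagent – glucose plus 1 mM ATP as hexokinase substrates · Timing – 90 min reaction incubation at room temperature, dark · Measured by – G6PDH/diaphorase-coupled fluorescence, 1 mM NADP, 100 µM resazurin, 525/613 nm · Benchmarks – DMSO-enzyme wells negative, buffer-substituted wells positive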
# Exocytosis inh = LAMP-1 surface exposure blockers, TALL-104 cells – cell-based, flow cytometry, MLPCN library, primary screen; inhibition, % at 10 µM; TALL-104 LAMP-1 surface exposure; cells stimulated with thapsigargin and PMA; 360,000 tested, 0.66% active;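 active = inhibition above about 55%, limit read from the data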
# ABHD5-PLIN5 inh = ABHD5-PLIN5 interaction inhibitors, primary screen, cell lysate, split luciferase complementation, luminescence. inhibition, % at 4 µM. 360,000 tested, 0.78% active. Perilipin-5 (Homo sapiens) + 1-acylglycerol-3-phosphate O-acyltransferase ABHD5 (Homo …. Split G. princeps luciferase complementation, 4 h;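 active = inhibition above the mean inhibition across every tested compound plus 3 SD, cut at about 22% in these data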;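 also: 0% = DMSO only wells and the 100% control is not disclosed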
# Target sequence (Q00G26 whole entry, looked up): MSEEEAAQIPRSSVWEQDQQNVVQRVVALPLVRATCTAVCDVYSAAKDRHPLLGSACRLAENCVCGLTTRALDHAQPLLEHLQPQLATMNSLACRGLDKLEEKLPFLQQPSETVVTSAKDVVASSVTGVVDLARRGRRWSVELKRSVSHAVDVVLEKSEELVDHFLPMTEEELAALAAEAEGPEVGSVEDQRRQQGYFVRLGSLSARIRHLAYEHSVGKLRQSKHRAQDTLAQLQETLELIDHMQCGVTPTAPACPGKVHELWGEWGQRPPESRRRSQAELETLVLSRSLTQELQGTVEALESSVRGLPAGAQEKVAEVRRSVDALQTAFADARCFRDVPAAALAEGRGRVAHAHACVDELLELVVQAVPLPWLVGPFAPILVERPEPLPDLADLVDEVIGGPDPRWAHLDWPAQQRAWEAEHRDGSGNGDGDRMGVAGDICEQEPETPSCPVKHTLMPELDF
# Target sequence (Q8WTS1 whole entry, looked up): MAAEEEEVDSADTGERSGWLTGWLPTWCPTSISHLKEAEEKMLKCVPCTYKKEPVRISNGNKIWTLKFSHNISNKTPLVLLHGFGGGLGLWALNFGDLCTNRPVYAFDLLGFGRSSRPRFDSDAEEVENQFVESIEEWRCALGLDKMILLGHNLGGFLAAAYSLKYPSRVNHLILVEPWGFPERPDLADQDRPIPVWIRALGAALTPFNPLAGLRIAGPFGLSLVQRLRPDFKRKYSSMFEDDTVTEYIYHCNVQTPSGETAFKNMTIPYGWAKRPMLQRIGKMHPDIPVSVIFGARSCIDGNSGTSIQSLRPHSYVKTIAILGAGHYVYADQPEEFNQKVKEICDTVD
# PfGluPho inh = PfG6PD enzyme inhibitors, primary screen, biochemical, fluorescence intensity, uHTS; 350,000 tested, 0.78% active; inhibition, % at 20 µM; PfGluPho enzyme, NADPH resazurin-diaphorase fluorescence;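 active = inhibition reaching at least a set limit at 20 µM in the primary screen, cut at about 59% in these data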;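 also: 0% = DMSO wells with substrate and 100% = DMSO wells lacking glucose-6-phosphate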
# PfGluPho conf = PfG6PD inhibitors, hit retest, confirmation, biochemical, fluorescence intensity, single concentration; shares compounds with PfGluPho inh; recombinant PfGluPho, NADPH-diaphorase-resazurin fluorescence; inhibition, % at 20 µM; 2,400 tested, 34% active; AID 504753, 2011;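 active = inhibition of at least 50% at 20 µM in any single replicate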;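 also: 0% = DMSO with substrate and 100% = DMSO lacking glucose-6-phosphate substrate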
# Diaph ctr 10uM = diaphorase inhibitors and chemical oxidizers, confirmation, counter-screen for P. falciparum G6PD inhibitor project, biochemical, fluorescence intensity, 10 µM NADPH | shares compounds with PfGluPho inh | diaphorase-coupled resazurin reduction, NADPH 10 uM | inhibition, % at 20 µM | 820 tested, 39% active | AID 504862, 2011;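 active = average inhibition reaching 50% or more with the compound at 20 µM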;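 also: resorufin red fluorescence formed as diaphorase reduces resazurin using NADPH; 0% = DMSO with enzyme and 100% = DMSO without enzyme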
# Diaphorase 30uM = diaphorase inhibitors and chemical oxidizers, confirmation, counter-screen for P. falciparum G6PD inhibitor project, biochemical, fluorescence intensity, 30 µM NADPH; shares compounds with PfGluPho inh; Diaphorase/resazurin coupled assay, resorufin fluorescence; inhibition, % at 20 µM; 820 tested, 29% active;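 active = inhibition averaging 50% or more, tested at 20 µM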;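 also: 0% = DMSO with enzyme and 100% = DMSO wells lacking diaphorase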
# Starred values were filed as active, the others as inactive; / = not tested or not shown; ! = not active in a repeat. In the library only some 2.2% were active in any assay of this set; here they are far more common.
SMILES,HKDC1 inh,Exocytosis inh,ABHD5-PLIN5 inh,PfGluPho inh,PfGluPho conf,others
Cc1ccc(-c2csc(NC(=O)c3ccc(F)cc3)c2C(=O)O)cc1,22,35,-1,88*,44,
O=c1[nH]cc(C(F)(F)F)cc1NS(=O)(=O)c1ccccc1[N+](=O)[O-],-5,-3,-2,42,/,
Cc1sc2cc3c(c(C(=O)c4ccccc4)[n+]2c1C)-c1cccc2cccc-3c12,-5,/,/,7,/,
Cc1nc2cc(NC(=O)c3ccc(Br)s3)ccc2s1,-7,12,-4,67*,30,
Nc1nc(-c2cc(O)ccc2[N+](=O)[O-])cc(-c2ccccc2)c1[N+](=O)[O-],12,1,1,76*,-4,
Cc1ccc(C)c(NC(=O)CN(C)C(=O)c2ccc3[nH]c4c(c3c2)CC(C)CC4)c1 (configuration not stated),1,17,12,70*,20,
CCN(CC)C(=O)CSc1nc(-c2cccs2)cc(-c2cccs2)c1C#N,4,21,10,70*,15,
COc1ccc([C@H]2N[C@]3(CCCN(Cc4ccco4)C3=O)[C@H]3C(=O)N(Cc4ccccc4)C(=O)[C@@H]23)cc1,/,-3,-2,3,/,
CC1CCCC(NC(=S)Nc2cccc(S(=O)(=O)N(C)C)c2)C1C (configuration not stated),-1,-3,-5,26,/,
O=c1[nH]c2ccc(NS(=O)(=O)c3ccc(Cl)cc3)cc2[nH]1,0,12,-10,64*,2,
CCOc1ccc2c(c1)C(C)=CC(C)(C)N2,13,3,-8,90*,33,
NC(=S)NNc1ccc(Cl)c(Cl)c1,5,68*,-12,65*,10,
O=C1NCCCc2c1oc1ccc(O)cc21,-4,-3,-3,0,/,
COc1ccc(CCC(=O)Nc2ccc(S(=O)(=O)N3CCCC3)cc2)cc1OC,-2,8,1,4,/,
Cc1csc(SC(C)c2nc3scc(-c4ccccc4)c3c(=O)[nH]2)n1 (configuration not stated),0,1,-3,11,/,
CCCCCC(=O)NC(NC(=S)NC1CCS(=O)(=O)C1)C(Cl)(Cl)Cl (configuration not stated),-11,-2,-3,63*,0,
Cc1cc(=O)c(C(=O)O)nn1-c1cccc(C(F)(F)F)c1,-3,7,3,-2,/,
CCOc1ccc(NC(=S)N2CCC(NC(=O)c3ccccc3C)CC2)cc1,-4,2,-17,10,/,
On1onc2c3cc(-c4ccccc4)nc3ccc21,1,3,-2,90*,7,
c1cncc(CNc2ccc3c(c2)OCO3)c1,8,-1,9,68*,58*,Diaph ctr 10uM=5;Diaphorase 30uM=4
CCn1c(SCC(=O)Nc2ccc(N3CCOCC3)cc2)nnc1-c1ccco1,-4,-2,0,4,/,
Cc1cccc(C)c1NCc1n[nH]c(=S)n1-c1ccccc1,-8,-1,-5,35,/,
CC(NC(=O)c1ccco1)c1nc(-c2ccc(C(C)(C)C)cc2)no1 (configuration not stated),0,9,1,66*,4,
O=C1Nc2ccccc2C(=O)C1(Cl)Cc1ccccc1 (configuration not stated),7,-3,12,70*,66*,Diaph ctr 10uM=-2;Diaphorase 30uM=-6
COCCCn1c(=O)c2sccc2n2c(CCCC(=O)NCc3ccc(OC)cc3)nnc12,-3,2,-6,11,/,
SMILES,HKDC1 inh,Exocytosis inh,ABHD5-PLIN5 inh,PfGluPho inh,PfGluPho conf,others
O=[N+]([O-])c1ccc(Oc2cccc3cccnc23)c(Cl)c1,4,-20,3,111*,80*,Diaph ctr 10uM=72*;Diaphorase 30uM=60*
CCCOc1cc(NCc2ccccc2)c2ncn(C(C)C)c2c1,14,3,-4,77*,33,
O=C1C=C(O)c2c(O)cc(O)c(O)c2C1=O,-1,-6,6,4,/,
Cc1cc(C)n(Cc2cccc(C(=O)N/N=C/c3cccnc3)c2)n1,-10,-1,0,13,/,
COc1ccc(/C=N/NC(=O)c2cccnc2)cc1COc1ccc(NC(C)=O)cc1,-7,53,7,3,/,
O=C(Nc1ccc(N2CCN(C(=O)c3ccccc3)CC2)c(Cl)c1)c1ccc(Br)o1,7,-2,-8,34,/,
COc1ccc(C(=O)N/C(N)=N/c2nc3ccccc3o2)cc1,-3,-1,-2,-1,/,
CCCOc1ccc(-c2nc(C#N)c(NCCCn3ccnc3)o2)cc1,1,4,-7,2,/,
CCOC(=O)c1sc(=S)n(-c2ccc(C)cc2)c1N,-5,4,-6,67*,32,
C[C@H](CO)N1C[C@H](C)[C@@H](CN(C)C(=O)Nc2ccccc2)Oc2ccc(NC(=O)CCC(F)(F)F)cc2C1=O,0,-9,-9,-24,/,
CCOC(=O)C1=C(C)Nc2ncnn2C1c1ccc(N(C)C)cc1 (configuration not stated),-2,-3,3,61*!,29,
CCN(c1ccccc1)S(=O)(=O)c1ccc(OC)c(NC(=O)c2cc(Cl)ccn2)c1,-3,0,-3,-6,/,
Cc1ccc(NS(=O)(=O)c2ccccc2Cl)c2c1CC(C)(C)O2,2,-1,1,109*,59*,Diaph ctr 10uM=44;Diaphorase 30uM=30
O=C(Nc1cc2cccc([N+](=O)[O-])c2oc1=O)c1cccs1,-4,-2,2,-1,/,
CC1CCCC2(C1)NC(=S)c1c(sc3c1CCCC3)N2 (configuration not stated),-3,1,-10,64*,11,
O=C(CN1CCN(c2ccc(O)cc2)CC1)Nc1ccc2c(c1)OCCCO2,1,6,2,79*,27,
COc1ccc(CN(C)S(=O)(=O)c2nnc(NC(=O)c3cccc(C)c3)s2)cc1OC,6,4,-2,80*,64*,Diaph ctr 10uM=64*;Diaphorase 30uM=40
O=C1CCCN1CC(O)CS(=O)(=O)Cc1ccc(Cl)c(Cl)c1 (configuration not stated),0,1,5,4,/,
O=C(NCCCCCCNC(=O)OCc1ccccc1)OCc1ccccc1,-9,-2,-1,1,/,
C=CCN(CC=C)C(=S)NC(=O)c1ccc([N+](=O)[O-])cc1,-6,8,-3,86*,-7,
CCN1CCN(c2nc(C)nc3c2sc(=S)n3C)CC1,-5,10,5,76*,62*,Diaph ctr 10uM=-19;Diaphorase 30uM=-15
O=C(CCSCCC(=O)NN=Cc1ccccc1)NN=Cc1ccccc1,4,10,0,72*,55*,Diaph ctr 10uM=49;Diaphorase 30uM=45
